From ChEMBL document CHEMBL1150273, “Aza-peptidyl Michael acceptors. A new class of potent and selective inhibitors of asparaginyl endopeptidases (legumains) from evolutionarily diverse pathogens” (J Med Chem, 2008)
Activity calls are given as the source filed them. The rule behind the calls is not given here.

What was measured:
[1] = organism: Sus scrofa; assay: Inhibition of pig AE assessed as ratio of pseudo-first-order inhibition rate constant to inhibitor concentration
In short: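 Pig AE in 39.5 mM citric acid, 121 mM Na2HPO4, 1 mM EDTA, 0.1% CHAPS, 0.015% Brij, 1 mM DTT.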

[2] = Inhibition of Trichomonas vaginalis G3 AE1 expressed in Pichia pastoris after 20 mins
In short: (§1)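 Recombinant AE zymogens expressed in Pichia pastoris; SmAE and TvAE1 autoactivated in 0.5 M sodium acetate, 4 mM DTT, pH 4.5, 37 °C, 3 h to overnight; IrAE used without activation. Buffer 0.1 M citrate phosphate, 4 mM DTT, pH 6.8 (SmAE, TvAE1) or pH 5.5 (IrAE). Inhibitor 2.0–0.0002 µM final, 20 min preincubation at room temperature; 10 µM final Cbz-Ala-Ala-Asn-AMC, 20 min; IC50 from RFU/min vs concentration.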

[3] = Inhibition of Ixodes ricinus AE expressed in Pichia pastoris after 20 mins; in short: as §1
[4] = (§2) Inhibition of Schistosoma mansoni AE expressed in Pichia pastoris after 20 mins; in short: as §1
[5] = molecular target: T1, Caspase-3 (Homo sapiens) (UniProt P42574); assay: Inhibition of caspase 3 assessed as ratio of pseudo-first-order inhibition rate constant to inhibitor concentration
T1 sequence (whole entry): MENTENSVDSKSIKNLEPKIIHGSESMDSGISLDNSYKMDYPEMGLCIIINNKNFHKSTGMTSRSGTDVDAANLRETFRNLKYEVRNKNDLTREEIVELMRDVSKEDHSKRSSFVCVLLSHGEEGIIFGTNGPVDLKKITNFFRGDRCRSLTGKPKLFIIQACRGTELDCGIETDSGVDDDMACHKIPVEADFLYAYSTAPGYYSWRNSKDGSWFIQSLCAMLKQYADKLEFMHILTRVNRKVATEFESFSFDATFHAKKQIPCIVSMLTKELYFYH
In short: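 Caspase-3 (1 nM final) preactivated 10 min at 37 °C in 40 mM Pipes, 200 mM NaCl, 0.2% CHAPS, 20% sucrose mixed 1:1 with 20 mM DTT, pH 7.2; enzyme added to inhibitor plus Ac-Asp-Glu-Val-Asp-AMC; progress curves 20 min at 37 °C (ex 360, em 465 nm); duplicates; rates corrected for substrate (KM 9.7 µM).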

[6] = molecular target: T2, Caspase-6 (Homo sapiens) (UniProt P55212); assay: Inhibition of caspase 6 assessed as ratio of pseudo-first-order inhibition rate constant to inhibitor concentration
T2 sequence (whole entry): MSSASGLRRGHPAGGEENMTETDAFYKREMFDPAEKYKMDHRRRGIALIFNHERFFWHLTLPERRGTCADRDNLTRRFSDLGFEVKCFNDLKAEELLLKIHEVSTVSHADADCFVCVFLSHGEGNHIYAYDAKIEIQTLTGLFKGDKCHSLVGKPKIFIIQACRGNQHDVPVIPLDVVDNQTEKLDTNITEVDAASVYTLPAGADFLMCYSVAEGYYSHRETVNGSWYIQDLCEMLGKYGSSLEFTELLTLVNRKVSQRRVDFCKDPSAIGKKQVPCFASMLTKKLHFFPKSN
In short: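 Caspase-6 at 5 nM final, assayed in the same Pipes/NaCl/CHAPS/sucrose/DTT buffer, pH 7.2, 37 °C with Ac-Asp-Glu-Val-Asp-AMC by the progress curve method; inhibitor stocks 5 × 10^-3 to 2.42 × 10^-6 M in DMSO; rates corrected for substrate using KM 236.35 µM.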

[7] = molecular target: Caspase-8 (Homo sapiens) (UniProt Q14790); assay: Inhibition of caspase 8 assessed as ratio of pseudo-first-order inhibition rate constant to inhibitor concentration
In short: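 Caspase-8 at 50 nM final, assayed in the same Pipes/NaCl/CHAPS/sucrose/DTT buffer, pH 7.2, 37 °C with Ac-Asp-Glu-Val-Asp-AMC by the progress curve method; inhibitor stocks 5 × 10^-3 to 2.42 × 10^-6 M in DMSO; rates corrected for substrate using KM 6.79 µM.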

[8] = molecular target: T3, Calpain-1 catalytic subunit (Homo sapiens) (UniProt P07384); assay: Inhibition of calpain 1 assessed as ratio of pseudo-first-order inhibition rate constant to inhibitor concentration
T3 sequence (whole entry): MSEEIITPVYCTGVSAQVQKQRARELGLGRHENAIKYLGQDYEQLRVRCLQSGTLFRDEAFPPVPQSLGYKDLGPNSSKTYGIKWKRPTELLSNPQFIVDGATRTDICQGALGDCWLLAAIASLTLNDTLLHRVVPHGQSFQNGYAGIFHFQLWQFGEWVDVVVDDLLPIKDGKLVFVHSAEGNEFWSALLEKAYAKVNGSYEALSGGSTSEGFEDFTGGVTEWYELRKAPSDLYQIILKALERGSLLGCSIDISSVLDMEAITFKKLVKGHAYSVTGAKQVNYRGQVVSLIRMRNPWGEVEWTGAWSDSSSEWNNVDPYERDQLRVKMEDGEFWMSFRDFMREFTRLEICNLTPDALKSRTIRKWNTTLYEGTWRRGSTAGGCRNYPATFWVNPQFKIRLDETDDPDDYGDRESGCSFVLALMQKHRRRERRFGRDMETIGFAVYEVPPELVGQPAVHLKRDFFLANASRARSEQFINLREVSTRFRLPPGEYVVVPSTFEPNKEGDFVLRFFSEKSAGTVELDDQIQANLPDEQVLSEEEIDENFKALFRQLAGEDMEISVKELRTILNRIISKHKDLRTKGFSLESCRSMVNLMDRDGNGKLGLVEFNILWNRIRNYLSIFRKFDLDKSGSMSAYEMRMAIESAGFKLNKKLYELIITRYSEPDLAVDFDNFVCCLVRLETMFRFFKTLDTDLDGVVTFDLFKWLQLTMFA

[9] = molecular target: T4, Papain (Carica papaya) (UniProt P00784); assay: Inhibition of papain assessed as ratio of pseudo-first-order inhibition rate constant to inhibitor concentration
T4 sequence (whole entry): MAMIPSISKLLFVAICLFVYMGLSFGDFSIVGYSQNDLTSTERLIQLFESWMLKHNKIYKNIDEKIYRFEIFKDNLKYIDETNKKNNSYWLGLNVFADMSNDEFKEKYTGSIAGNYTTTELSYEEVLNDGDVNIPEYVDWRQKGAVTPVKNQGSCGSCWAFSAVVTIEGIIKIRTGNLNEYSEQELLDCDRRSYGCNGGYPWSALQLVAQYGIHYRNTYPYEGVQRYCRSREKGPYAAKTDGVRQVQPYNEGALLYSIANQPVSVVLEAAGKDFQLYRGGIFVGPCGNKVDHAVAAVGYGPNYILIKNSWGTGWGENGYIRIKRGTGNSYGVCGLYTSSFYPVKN
In short: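 Papain, about 0.29 mg/mL, incubated with inhibitor in 50 mM Hepes, 2.5 mM DTT, 2.5 mM EDTA, pH 7.5; aliquots taken over time into 53.7 µM Cbz-Phe-Arg-pNA; p-nitroanilide release read at 405 nm at room temperature; pseudo-first-order inactivation kinetics.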

[10] = molecular target: Cathepsin B (Homo sapiens) (UniProt P07858); assay: Inhibition of cathepsin B assessed as ratio of pseudo-first-order inhibition rate constant to inhibitor concentration
[11] = molecular target: Lys-gingipain HG66 (Porphyromonas gingivalis) (UniProt P72197); assay: Inhibition of Porphyromonas gingivalis gingipain K assessed as ratio of pseudo-first-order inhibition rate constant to inhibitor concentration
In short: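 Gingipain K diluted to 4.61 nM in 0.2 M Tris-HCl, 0.1 M NaCl, 5 mM CaCl2, 2 mM DTT, pH 8.0 and incubated with inhibitor (DMSO) at room temperature; aliquots taken at intervals into buffer with Suc-Ala-Phe-Lys-AMC; fluorescence at 465 nm; pseudo-first-order kinetics.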

[12] = molecular target: T5, Clostripain (Clostridium histolyticum) (UniProt P09870); assay: Inhibition of sClostridium histolyticum clostripain assessed as ratio of pseudo-first-order inhibition rate constant to inhibitor concentration; settings: Hathewaya histolytica
T5 sequence (whole entry): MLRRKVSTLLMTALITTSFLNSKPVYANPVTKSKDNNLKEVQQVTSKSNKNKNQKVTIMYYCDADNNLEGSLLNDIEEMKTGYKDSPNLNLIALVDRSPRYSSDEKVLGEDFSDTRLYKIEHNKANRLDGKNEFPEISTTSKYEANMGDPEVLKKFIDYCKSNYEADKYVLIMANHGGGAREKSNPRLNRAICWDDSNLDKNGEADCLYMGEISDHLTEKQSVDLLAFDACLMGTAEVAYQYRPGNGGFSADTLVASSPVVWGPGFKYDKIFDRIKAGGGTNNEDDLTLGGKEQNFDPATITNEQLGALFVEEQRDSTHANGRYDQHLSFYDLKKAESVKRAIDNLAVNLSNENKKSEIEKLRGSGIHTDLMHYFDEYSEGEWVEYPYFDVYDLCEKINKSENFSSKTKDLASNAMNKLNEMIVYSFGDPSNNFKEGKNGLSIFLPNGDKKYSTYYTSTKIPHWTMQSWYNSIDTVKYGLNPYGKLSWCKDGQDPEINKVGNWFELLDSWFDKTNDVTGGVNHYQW
In short: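 Clostripain activated in 8 mM DTT, then incubated with inhibitor (DMSO) in 20 mM Tris-HCl, 10 mM CaCl2, 0.005% Brij 35, 2 mM DTT, pH 7.6; aliquots taken at intervals into buffer with Cbz-Phe-Arg-AMC; fluorescence at 465 nm; pseudo-first-order kinetics.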

[13] = molecular target: T6, Legumain (Homo sapiens) (UniProt Q99538); assay: Inhibition of human AE assessed as ratio of pseudo-first-order inhibition rate constant to inhibitor concentration
T6 sequence (whole entry): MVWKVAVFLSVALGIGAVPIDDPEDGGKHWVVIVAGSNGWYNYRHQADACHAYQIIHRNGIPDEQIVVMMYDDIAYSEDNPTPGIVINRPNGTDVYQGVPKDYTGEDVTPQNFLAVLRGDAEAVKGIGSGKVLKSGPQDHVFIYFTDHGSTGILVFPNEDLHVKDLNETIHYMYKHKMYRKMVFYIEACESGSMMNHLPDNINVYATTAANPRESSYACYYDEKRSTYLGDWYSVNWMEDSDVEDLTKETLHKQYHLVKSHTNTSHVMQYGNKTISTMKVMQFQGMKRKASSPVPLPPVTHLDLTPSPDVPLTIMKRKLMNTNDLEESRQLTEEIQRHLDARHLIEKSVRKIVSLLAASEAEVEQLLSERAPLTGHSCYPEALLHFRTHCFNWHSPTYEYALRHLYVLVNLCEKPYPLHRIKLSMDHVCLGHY
In short: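 Human AE; inhibitor and substrate incubated at 25 °C in 20 mM citric acid, 60 mM Na2HPO4, 1 mM EDTA, 0.1% CHAPS, pH 5.8 before enzyme addition.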

[14] = Stability assessed as half life in citrate phosphate buffer at pH 6.8 in presence of dithiothreitol; format: physicochemical; settings: citrate phosphate buffer with dithiothreitol
[15] = system: Schistosoma mansoni; assay: Inhibition of Schistosoma mansoni AE assessed as ratio of pseudo-first-order inhibition rate constant to inhibitor concentration
In short: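 Autoactivated recombinant SmAE added to six inhibitor concentrations (0–1 µM final) in 0.1 M citrate phosphate, 2 mM DTT, pH 6.8 with 20 µM Cbz-Ala-Ala-Asn-AMC; progress followed every 2 s for 30 min at 25 °C (ex 355, em 460 nm); kobs/[I] by nonlinear regression, corrected for substrate by factor 1.33.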

[16] = system: Schistosoma mansoni; assay: as §2; in short: as §1

`C[C@H](NC(=O)OCc1ccccc1)C(=O)N[C@@H](C)C(=O)NN(CC(N)=O)C(=O)COC(=O)c1ccccc1` gave a Ratio [1] of 13 M⁻¹ s⁻¹.
Compound `C[C@H](NC(=O)OCc1ccccc1)C(=O)N[C@@H](C)C(=O)NN(CC(N)=O)C(=O)/C=C/C(=O)NCCc1ccccc1` has an IC50 [2] of 10 nM, an IC50 [3] of 350 nM and an IC50 [4] of 600 nM. The Activity [5] was “inactive”, the Activity [6] was “inactive” and the Activity [7] was “inactive”. The Activity [8] was “inactive”, the Ratio [9] was 12 M⁻¹ s⁻¹ and the Activity [10] was “inactive”. For the same compound, the Activity [11] was “inactive” and the Activity [12] was “inactive”.
With `Cc1ccc(C)c(C(=O)OCC(=O)[C@H](CC(N)=O)NC(=O)OCc2ccccc2)c1` the Ratio [13] was 109000 M⁻¹ s⁻¹.
With `C[C@H](NC(=O)OCc1ccccc1)C(=O)N[C@@H](C)C(=O)NN(CC(N)=O)C(=O)/C=C/C(=O)OCc1ccccc1` the IC50 [2] was 5 nM, the IC50 [3] was < 1 nM and the half-life [14] was 2.5 min.
Compound `CCOC(=O)[C@H]1O[C@@H]1C(=O)N(CC(N)=O)NC(=O)[C@H](C)NC(=O)[C@H](C)NC(=O)OCc1ccccc1` has an IC50 [4] of 53 nM, a Ratio [15] of 17400 M⁻¹ s⁻¹ and a Ratio [1] of 43000 M⁻¹ s⁻¹.
For `CCN(CC)C(=O)/C=C/C(=O)N(CC(N)=O)NC(=O)[C@H](C)NC(=O)[C@H](C)NC(=O)OCc1ccccc1`, the IC50 [2] was 2000 nM, the IC50 [3] was 2700 nM and the Activity [16] was “inactive”. It also gave a Ratio [15] of 17400 M⁻¹ s⁻¹.
`C[C@H](NC(=O)OCc1ccccc1)C(=O)N[C@@H](C)C(=O)NN(CC(N)=O)C(=O)CCl` gave a Ratio [1] of 139000 M⁻¹ s⁻¹.
Compound `C=CCOC(=O)/C=C/C(CC(N)=O)NC(=O)[C@H](C)NC(=O)[C@H](C)NC(=O)OCc1ccccc1` (stereo partly specified) has a Ratio [1] of 776 M⁻¹ s⁻¹.
Work on `C[C@H](NC(=O)OCc1ccccc1)C(=O)N[C@@H](C)C(=O)NN(CC(N)=O)C(=O)/C=C/C(=O)N1CCc2ccccc21` yielded an IC50 [2] of 50 nM, an IC50 [3] of 18 nM and an IC50 [4] of 70 nM. For the same compound, the Activity [5] was “inactive”, the Activity [6] was “inactive” and the Activity [7] was “inactive”. For the same compound, the Activity [8] was “inactive”, the Activity [9] was “inactive” and the Activity [10] was “inactive”. For the same compound, the Ratio [11] was 1 M⁻¹ s⁻¹ and the Activity [12] was “inactive”.
With `C[C@H](NC(=O)OCc1ccccc1)C(=O)N[C@@H](C)C(=O)NN(CC(N)=O)C(=O)/C=C/C(=O)c1ccccc1` the IC50 [2] was ≥ 10000 nM, the IC50 [3] was > 20000 nM and the Activity [16] was “inactive”.
In the case of `C/C=C/C=C/C(=O)N(CC(N)=O)NC(=O)[C@H](C)NC(=O)[C@H](C)NC(=O)OCc1ccccc1`, the IC50 [2] is reported as 8000 nM and the Activity [16] is reported as “inactive”.
